Assay outcomes: PubChem, several laboratories
Arr AP2 block – human beta-arrestin and AP2 interaction inhibition; AID 504490; inhibition, % at 10 µM; 340,000 tested, 0.31% active; FITC-arrestin peptide / GST-AP2 beads, flow cytometry; AP2 beta2 appendage carries R879A mutation;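 active = inhibition above a set limit, near 3 SD of compounds lacking own fluorescence, cut at about 54% in these data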
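Material – AP2 appendage R879A on GSH beads · Buffer or medium – PBS with 0.05% Tween 20 and 0.1% BSA · Probe or stimulus – fluorescein-tagged arrestin peptide at 50 nM final · Incubation – compound with beads 12 min RT, then probe 1 h RT · Detection – high-throughput flow cytometry of beads, ex 488, em 535 nm · Evaluation – percent response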
AHR act – activates the human aryl hydrocarbon receptor. P35869. AHR-responsive luciferase reporter cells, luminescence. activation, % at 5 µM. 320,000 tested, 2.5% active. AID 2796; in the data active = activation above about 47%
A3G deaminase – inhibitors of human APOBEC3G DNA deaminase | Q9HC16 | recombinant A3G, ssDNA deamination FAM/TAMRA fluorescence | inhibition, % at 20 µM | 330,000 tested, 0.28% active | AID 493012;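 active = inhibition of at least 40% at 20 µM, with no more than 30% in the related APOBEC3A deaminase screen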
PolyA inh – inhibitors of polyadenylation in S. cerevisiae; S. cerevisiae SKY197-pL101 polyadenylation reporter, beta-gal luminescence; efflux-impaired pdr1/pdr3 knockout yeast; score 100 = 6 SD above DMSO; activity score, % at 12 µM; 300,000 tested, 0.02% active;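 active = lowest replicate activity score at least 50, where 100 means six control SD above control mean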;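 note: yeast exposed to compound for 9 h at 30 °C; higher score means more reporter readthrough which indicates perturbed polyadenylation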
UCH37 DUB inh – inhibitors of human deubiquitinating enzyme UCH37; Q9Y5K5; purified proteasome/UCH37, Ub-AMC cleavage fluorescence; inhibition, % (concentration not given with the values); 330,000 tested, 0.33% active; AID 588478;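 active = mean inhibition over replicate wells above about 20%, limit read from the data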
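Assay system: Proteasome-bound UCH37. Buffer or medium: pH 7.4 Tris-HCl (50 mM) with ovalbumin, ATP-MgCl2, DTT. Incubation: 30 min preincubation with enzyme, 25 min cleavage at room temperature. Measured by: fluorescence, ex 355 nm, em 460 nm. Read-out basis: percent inhibition. Control set: wells without proteasome as full block, compound-free enzyme plus substrate as uninhibited.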
A3A deaminase – inhibitors of human APOBEC3A DNA deaminase; inhibition, % at 20 µM; 330,000 tested, 0.41% active; P31941; AID 493011; recombinant A3A, FAM/TAMRA ssDNA deamination fluorescence;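 active = at least 40% inhibition at 20 µM here, with at most 30% in a related deaminase screen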
Arr AP2 CP1 – human beta-arrestin and AP2 interaction inhibition, cherry pick; AID 504908; shares compounds with Arr AP2 block; 1,300 tested, 2% active; GST-AP2 beads, FITC arrestin peptide binding, flow cytometry; GST-fused beta2-adaptin appendage, R879A mutant; inhibition, % at 10 µM;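 active = inhibition above a set limit, roughly 3 SD of non-fluorescent compound noise, cut at about 38% in these data; inactive = inhibition at or below that limit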;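 note: loss of bead fluorescence from 50 nM FITC arrestin peptide bound to appendage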
Target sequence (P63010 whole entry, looked up, the tested form may be a part, one chain of several): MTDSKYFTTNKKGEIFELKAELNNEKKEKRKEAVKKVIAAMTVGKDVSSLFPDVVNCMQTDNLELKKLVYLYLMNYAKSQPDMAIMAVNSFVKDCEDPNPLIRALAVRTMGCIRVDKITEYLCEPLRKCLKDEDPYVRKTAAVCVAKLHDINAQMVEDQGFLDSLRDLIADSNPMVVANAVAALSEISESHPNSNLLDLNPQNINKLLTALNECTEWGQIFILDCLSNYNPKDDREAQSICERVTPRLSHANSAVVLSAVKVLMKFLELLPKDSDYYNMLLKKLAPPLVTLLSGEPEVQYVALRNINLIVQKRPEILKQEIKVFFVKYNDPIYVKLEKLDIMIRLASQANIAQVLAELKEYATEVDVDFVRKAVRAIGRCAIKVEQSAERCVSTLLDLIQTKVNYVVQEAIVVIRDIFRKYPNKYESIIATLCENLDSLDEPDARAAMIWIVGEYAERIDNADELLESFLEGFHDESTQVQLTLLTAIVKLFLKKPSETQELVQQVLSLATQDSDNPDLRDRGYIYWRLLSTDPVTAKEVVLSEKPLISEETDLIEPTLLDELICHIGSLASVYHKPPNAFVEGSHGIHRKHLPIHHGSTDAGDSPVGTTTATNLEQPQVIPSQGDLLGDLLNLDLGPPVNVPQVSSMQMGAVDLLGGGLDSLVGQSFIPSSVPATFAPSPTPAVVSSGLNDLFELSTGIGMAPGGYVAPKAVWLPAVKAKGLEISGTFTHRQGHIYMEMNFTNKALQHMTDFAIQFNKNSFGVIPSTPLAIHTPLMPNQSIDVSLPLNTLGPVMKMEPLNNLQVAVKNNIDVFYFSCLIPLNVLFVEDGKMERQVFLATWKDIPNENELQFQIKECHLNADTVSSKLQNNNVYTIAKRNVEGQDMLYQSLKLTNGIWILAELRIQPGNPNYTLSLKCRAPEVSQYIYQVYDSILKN
GST GSH counter – GST-GSH bead binding interference, counter-screen; GST-fluorescein binding to GSH beads, fluorescence; inhibition, % at 10 µM; shares compounds with Arr AP2 block; 1,300 tested, 2% active;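 active = inhibition above 50%, about 3 SD of the inhibition seen with non-fluorescent compounds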;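 note: fluorescein maleimide labelled GST captured on 4 micron glutathione beads; higher means more loss of bead fluorescence from quenching or blocked binding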
Hits are given with their value; - = inactive; . = no result given. The list is not random: actives were taken first. Their share in the collection is about 3.4%.

SMILES	Arr AP2 block	AHR act	A3G deaminase	PolyA inh	UCH37 DUB inh	A3A deaminase	Arr AP2 CP1	GST GSH counter
C[C@@H](C(=O)Nc1ccc2c(c1)OCCO2)n1c(=O)[nH]c2ccccc2c1=O	-	-	-	-	-	-	-	-
CN(Cc1nccs1)C(=O)C1CCC(=O)N(CCCc2ccccc2)C1 (stereo unspecified)	57.2	.	-	-	-	-	-	-
CCNC(=S)N/N=C/c1sc(N2CCCCC2)nc1-c1cccs1	105.6	-	-	-	.	-	-	-
Cc1ccc(NC(=O)Cn2ncn3c(cc4ccccc43)c2=O)cc1F	66	-	-	-	-	-	-	-
Cc1cc(NCCCn2ccnc2)n2nc(-c3ccc(F)cc3)cc2n1	-	-	-	-	-	-	.	.
COc1ccc(CN2CCN(C(=O)c3ccc(S(=O)(=O)NCc4ccco4)cc3)CC2)cc1	-	.	-	.	-	-	-	-
O=C(NC1CCCCC1)N1CCN(CCc2ccccc2)CC1	54.2	-	-	-	-	-	-	-
COc1ccc(C=NNC(=O)c2ccccc2NC(=O)c2ccco2)c(OC)c1	.	.	.	.	-	.	.	.
COc1ccc(OC)c(-c2nnc(NC(=O)C(C)Sc3nncn3C)s2)c1 (stereo unspecified)	-	-	-	-	-	-	.	.
COc1cccc2c1cc1c(=O)n(CC(=O)NCCCN3CCN(C)CC3)nc(C)n12	59	-	-	-	-	-	-	-
CCOC(=O)Cn1c(=O)oc2cc(S(=O)(=O)Nc3cc(OCC)ccc3OCC)ccc21	56.9	-	-	.	-	-	-	-
CCC(C)NC(=O)c1ccc2c(c1)N(Cc1ccccc1)C(=O)CS2 (stereo unspecified)	56	-	-	-	-	-	-	-
COc1cccc2c(C)cc(N3CCCCCC3)nc12	-	-	-	-	-	-	.	.
Clc1ccc(OCc2nnnn2-c2ccccc2)cc1	73.2	-	-	-	-	-	-	-
CS(=O)(=O)Nc1ccc(N2CCN(c3ccc(C(F)(F)F)cn3)CC2)nc1	-	-	-	-	-	-	.	.
Cn1ncc(Br)c1C(=O)N/N=C/c1cccc(OC2CSC2)c1	-	-	-	-	.	-	.	.
CC(=O)Nc1ccc(/C=N/Nc2nc3ccccc3s2)cc1	-	.	.	-	.	.	.	.
COC(=O)N/N=C/c1cn(Cc2ccc(F)cc2)c2ccccc12	-	-	-	-	.	-	.	.
O=C(c1ccc(S(=O)(=O)NCc2ccco2)cc1)N1CCN(c2ccc(F)cc2)CC1	59	-	-	.	-	-	-	-
COc1ccc(C)cc1NC(=O)C(NCC(O)c1ccccc1)c1ccccc1 (stereo unspecified)	-	-	-	-	-	-	.	.
Cc1ccc(/C=C2/NC(=O)N(Cc3ccccc3F)C2=O)o1	-	-	-	-	-	-	.	.
COc1cccc(CNC(=O)c2cc(S(=O)(=O)N3CCOCC3)ccc2N2CCCC2)c1	-	-	-	.	-	-	-	-
O=C(NN=Cc1c[nH]c2ccccc12)c1ccn[nH]1	.	.	.	.	-	.	.	.
CCN(CC)S(=O)(=O)c1ccc2c(c1)nc(CCC(=O)Nc1cccc(C(F)(F)F)c1)n2CC	85	-	-	-	-	-	-	-
CC(=O)c1ccc(N2CCN(C(=O)c3ccc(S(=O)(=O)NCc4ccco4)cc3)CC2)cc1	-	-	-	.	-	-	-	-
SMILES	Arr AP2 block	AHR act	A3G deaminase	PolyA inh	UCH37 DUB inh	A3A deaminase	Arr AP2 CP1	GST GSH counter
O=c1[nH]nc(NN=Cc2ccc(Cl)cc2Cl)c(=O)[nH]1	.	.	.	.	-	.	.	.
CCN(CC(=O)Nc1ccc(OC)cc1)C(=O)Cc1cccs1	56	-	-	-	-	-	-	-
O=C(Nc1cccc(F)c1)c1cc(S(=O)(=O)N2CCOCC2)ccc1N1CCCC1	-	-	-	.	-	-	-	-
CCCc1nn(C)c(C(=O)Nc2cccc(C)c2)c1Cl	-	-	-	-	-	-	.	.
Cc1cc(S(=O)(=O)N2CCCC2)ccc1OCC(=O)Nc1ccccc1	64.5	-	-	-	-	-	-	-
COc1ccccc1N1CCN(N=Cc2cccnc2)CC1	.	.	.	.	-	.	.	.
CCc1nnc(NC(=O)c2cccc(C(=O)Nc3nnc(CC)s3)n2)s1	-	-	.	-	-	.	.	.
CCCCNC(=O)Cn1nc([N+](=O)[O-])c([N+](=O)[O-])c1C	69	-	-	-	-	-	-	-
CC(C)CCn1cnc2c(sc3nc4c(cc32)CSC(C)(C)C4)c1=O	104	-	-	-	-	-	-	-
CC(=NNC(=O)COc1ccc(C(C)(C)C)cc1)c1ccc(N2CCOCC2)cc1	.	.	.	.	-	.	.	.
Cc1cnc(C(=O)Nc2nnc(C3CC3)s2)cn1	-	-	-	-	-	-	.	.
COc1cc(NC(=O)c2ccc(F)cc2)c(OC)cc1NC(=O)CN1CCCCC1	-	-	-	-	-	-	.	.
COc1cc(OC)cc(C(=O)NCC(=O)OCc2nc3ccccc3s2)c1	55	-	-	-	-	-	-	-
N#Cc1c(NC(=O)CSc2ncnc3c2cnn3-c2ccccc2Cl)sc2c1CCCC2	60	-	-	-	-	-	-	-
Brc1cc2c(cc1C=NNc1nc(N3CCCC3)nc(N3CCOCC3)n1)OCO2	.	.	.	.	-	.	.	.
CC(C)COc1ccc(C(=O)NN=Cc2ccoc2)cc1	.	.	.	.	-	.	.	.
COC(=O)c1c(NC(=O)CSc2ncnc3c2cnn3-c2ccccc2Cl)sc2c1CCCC2	-	-	-	-	-	-	.	.
Cc1cc(NN=Cc2cccc([N+](=O)[O-])c2)nc(-n2nc(C)cc2C)n1	.	.	.	.	-	.	.	.
COc1cccc(CN(Cc2ccco2)C(c2ccc(F)cc2)c2nnnn2C(C)(C)C)c1 (stereo unspecified)	-	-	-	-	-	-	.	.
Oc1c(C=C2N=c3ccccc3=N2)sc(=S)n1C1CCCC1	110	59	-	-	-	-	-	-
CCOC(=O)N1CCN(C(=O)/C(=C/c2cccs2)NC(=O)c2ccc(OC)c(OC)c2)CC1	60	-	-	-	-	-	-	-
CN1CCN(S(=O)(=O)c2cc([N+](=O)[O-])ccc2NN=Cc2ccc(Cl)cc2)CC1	.	.	.	.	-	.	.	.
CC1CCCC(NC(=O)CN2CCN(S(=O)(=O)c3ccc(Br)s3)CC2)C1C (stereo unspecified)	64	.	-	.	-	-	-	-
COc1ccc(C=NNC(=O)c2ccccc2[N+](=O)[O-])cc1COc1c(F)c(F)c(F)c(F)c1F	.	.	.	.	-	.	.	.
CCn1ncc(/C=N/NC(=O)c2ccc3c(c2)OCO3)c1C	-	-	-	-	.	-	.	.
COc1cc(/C=C2/SC(=S)N(Cc3ccccc3)C2=O)cc(Cl)c1O	-	-	.	-	.	.	.	.
Nc1c(Cl)cc(C2=NCCn3nc4ccccc4c32)cc1Cl	-	-	-	-	-	-	.	.
